From ChEMBL document CHEMBL1955851, “Fatty acyl amide derivatives of doxorubicin: synthesis and in vitro anticancer activities” (Eur J Med Chem, 2011)
Active and inactive are the calls of the source. The calls are words filed in the database; no cut-off is given here.

How the values were obtained:
HT-29 = assay: Antiproliferative activity against human HT-29 cells assessed as growth inhibition at 1 uM after 120 hrs by spectrophotometry relative to control; format: functional; settings: for inhibition of growth at 1 µM: HT-29, 120 h, read-out: GI
Summary of the method: (§1)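 CellTiter 96 AQueous One (MTS) proliferation assay. Cells grown at 37 °C, 5% CO2, 10% FBS plus 1% penicillin-streptomycin. Medium was RPMI for CCRF-CEM and EMEM for MDA-MB-468, SK-OV-3 and HT-29. Compound at 1 μM in 4% DMSO, triplicate wells, incubated 24-120 h, then 1 h with reagent. A490 read. Survival % = (treated − medium)/(control − medium) × 100.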

CCRF-CEM [1] = assay: Antiproliferative activity against human CCRF-CEM cells assessed as growth inhibition at 1 uM after 24 to 96 hrs by spectrophotometry; format: functional, cell-based; summary of the method: as §1
MDA-MB-468 [2] = assay: Antiproliferative activity against human MDA-MB-468 cells assessed as growth inhibition at 1 uM after 96 hrs by spectrophotometry relative to control; format: functional; settings: MDA-MB-468, 96 h, read-out: GI; summary of the method: as §1
SK-OV-3 [3] = assay: Antiproliferative activity against human SKOV3 cells assessed as growth inhibition at 1 uM after 96 hrs by spectrophotometry relative to control; format: functional; settings: SK-OV-3, 96 h, read-out: GI; summary of the method: as §1
MDA-MB-468 [4] = assay: Antiproliferative activity against human MDA-MB-468 cells assessed as growth inhibition at 1 uM after 24 hrs by spectrophotometry; format: functional, cell-based; summary of the method: as §1
SK-OV-3 [5] = assay: Antiproliferative activity against human SKOV3 cells assessed as growth inhibition at 1 uM after 24 to 96 hrs by spectrophotometry; format: functional, cell-based; summary of the method: as §1
CCRF-CEM [6] = assay: Antiproliferative activity against human CCRF-CEM cells assessed as growth inhibition at 1 uM after 96 hrs by spectrophotometry relative to control; format: functional; settings: read-out: GI; summary of the method: as §1
[7] = n-Octanol-water partition coefficient, log P of the compound by shake flask method; format: physicochemical
Summary of the method: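 Shake-flask method. 100 µg of derivative partitioned between 300 µL 1-octanol and 300 µL distilled water, shaken 30 min, phases left to separate. Each phase quantified by UV spectroscopy against a standard spectrum. P = octanol/water concentration ratio, reported as Log P. Mean of three runs.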

| logP [7] | Structure (SMILES) | inhibition of growth at 1 µM (HT-29) [%] | growth inhibition (GI) (CCRF-CEM [1]) | inhibition of growth at 1 µM (MDA-MB-468 [2]) [%] | inhibition of growth at 1 µM (SK-OV-3 [3]) [%] | growth inhibition (GI) (MDA-MB-468 [4]) | growth inhibition (GI) (HT-29) | growth inhibition (GI) (SK-OV-3 [5]) | inhibition of growth at 1 µM (CCRF-CEM [6]) [%] |
| --- | --- | --- | --- | --- | --- | --- | --- | --- | --- |
| – | CCCCCCCCCCCC(=O)N[C@H]1C[C@H](O[C@H]2C[C@](O)(C(=O)CO)Cc3c(O)c4c(c(O)c32)C(=O)c2c(OC)cccc2C4=O)O[C@@H](C)[C@H]1O | 64 | inactive | 38 | 58 | inactive | – | – | – |
| – | CCCCCCCCCCCCCCCCCC(=O)N[C@H]1C[C@H](O[C@H]2C[C@](O)(C(=O)CO)Cc3c(O)c4c(c(O)c32)C(=O)c2c(OC)cccc2C4=O)O[C@@H](C)[C@H]1O | – | inactive | – | – | inactive | Active | Active | – |
| – | CCSCCCCCCCCCCCC(=O)N[C@H]1C[C@H](O[C@H]2C[C@](O)(C(=O)CO)Cc3c(O)c4c(c(O)c32)C(=O)c2c(OC)cccc2C4=O)O[C@@H](C)[C@H]1O | – | inactive | – | – | inactive | – | – | – |
| – | CCCCCCCC(=O)N[C@H]1C[C@H](O[C@H]2C[C@](O)(C(=O)CO)Cc3c(O)c4c(c(O)c32)C(=O)c2c(OC)cccc2C4=O)O[C@@H](C)[C@H]1O | – | inactive | – | – | inactive | Active | Active | – |
| – | CCCCCCCCCCCCCCCC(=O)N[C@H]1C[C@H](O[C@H]2C[C@](O)(C(=O)CO)Cc3c(O)c4c(c(O)c32)C(=O)c2c(OC)cccc2C4=O)O[C@@H](C)[C@H]1O | – | inactive | – | – | inactive | Active | Active | – |
| – | CCCCCCCCCCCCCCCCCCCC(=O)N[C@H]1C[C@H](O[C@H]2C[C@](O)(C(=O)CO)Cc3c(O)c4c(c(O)c32)C(=O)c2c(OC)cccc2C4=O)O[C@@H](C)[C@H]1O | – | inactive | – | – | inactive | Active | Active | – |
| – | CCCCCCCCCCCCCC(=O)N[C@H]1C[C@H](O[C@H]2C[C@](O)(C(=O)CO)Cc3c(O)c4c(c(O)c32)C(=O)c2c(OC)cccc2C4=O)O[C@@H](C)[C@H]1O | 41 | – | 31 | 50 | inactive | – | – | 27 |
| 1.18 | COc1cccc2c1C(=O)c1c(O)c3c(c(O)c1C2=O)C[C@@](O)(C(=O)CO)C[C@@H]3O[C@H]1C[C@H](NC(C)=O)[C@H](O)[C@H](C)O1 | – | inactive | – | – | inactive | Active | Active | – |
| – | CCCCCCCCCC(=O)N[C@H]1C[C@H](O[C@H]2C[C@](O)(C(=O)CO)Cc3c(O)c4c(c(O)c32)C(=O)c2c(OC)cccc2C4=O)O[C@@H](C)[C@H]1O | – | inactive | – | – | inactive | Active | Active | – |
| 0.6 | COc1cccc2c1C(=O)c1c(O)c3c(c(O)c1C2=O)C[C@@](O)(C(=O)CO)C[C@@H]3O[C@H]1C[C@H](N)[C@H](O)[C@H](C)O1 [DOXORUBICIN] | – | – | – | – | – | – | – | – |
